Tests used:
Type in all cases: functional
CCRF-CEM [1] = assay: Antiproliferative activity against human CCRF-CEM cells assessed as cell viability at 25 uM after 72 hrs by MTT assay; conditions: read-out: Activity
Outline: (§1)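 MTT viability assay in CCRF-CEM and MCF-7 cells after 72 h exposure at 25, 50, 100 and 200 µM. Results are relative to control cells without inhibitor in 0.5% DMSO. Done in triplicate; values are means ± SD of three independent experiments.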

CCRF-CEM [2] = assay: Antiproliferative activity against human CCRF-CEM cells assessed as cell viability at 50 uM after 72 hrs by MTT assay; conditions: read-out: Activity; outline: as §1
CCRF-CEM [3] = assay: Antiproliferative activity against human CCRF-CEM cells assessed as cell viability at 100 uM after 72 hrs by MTT assay; conditions: read-out: Activity; outline: as §1
CCRF-CEM [4] = assay: Antiproliferative activity against human CCRF-CEM cells assessed as cell viability at 200 uM after 72 hrs by MTT assay; conditions: read-out: Activity; outline: as §1
MCF7 [5] = assay: Antiproliferative activity against human MCF7 cells assessed as cell viability at 25 uM after 72 hrs by MTT assay; conditions: MCF7, 72 h, read-out: Activity; outline: as §1
MCF7 [6] = assay: Antiproliferative activity against human MCF7 cells assessed as cell viability at 50 uM after 72 hrs by MTT assay; conditions: MCF7, 72 h, read-out: Activity; outline: as §1
MCF7 [7] = assay: Antiproliferative activity against human MCF7 cells assessed as cell viability at 100 uM after 72 hrs by MTT assay; conditions: MCF7, 72 h, read-out: Activity; outline: as §1
MCF7 [8] = assay: Antiproliferative activity against human MCF7 cells assessed as cell viability at 200 uM after 72 hrs by MTT assay; conditions: MCF7, 72 h, read-out: Activity; outline: as §1
Candida albicans [9] = assay: Growth inhibition of Candida albicans ATCC 90028 at 16 ug/ml incubated for 18 hrs at 35 degC by broth microdilution method relative to control; conditions: ATCC 90028, 18 h, read-out: GI
Candida albicans [10] = assay: Growth inhibition of Candida albicans ATCC 90028 at 16 ug/ml incubated for 48 hrs at 35 degC by broth microdilution method relative to control; conditions: ATCC 90028, 48 h, read-out: GI
Candida albicans [11] = assay: Growth inhibition of Candida albicans ATCC 90028 at 8 ug/ml incubated for 18 hrs at 35 degC by broth microdilution method relative to control; conditions: ATCC 90028, 18 h, read-out: GI
Candida albicans [12] = assay: Growth inhibition of Candida albicans ATCC 90028 at 8 ug/ml incubated for 48 hrs at 35 degC by broth microdilution method relative to control; conditions: ATCC 90028, 48 h, read-out: GI
Candida albicans [13] = assay: Growth inhibition of Candida albicans ATCC 90028 at 4 ug/ml incubated for 18 hrs at 35 degC by broth microdilution method relative to control; conditions: ATCC 90028, 18 h, read-out: GI
Candida albicans [14] = assay: Growth inhibition of Candida albicans ATCC 90028 at 8 ug/ml incubated for 4 hrs at 35 degC by broth microdilution method relative to control; conditions: ATCC 90028, 4 h, read-out: GI
Candida albicans [15] = assay: Growth inhibition of Candida albicans ATCC 90028 at 2 ug/ml incubated for 18 hrs at 35 degC by broth microdilution method relative to control; conditions: ATCC 90028, 18 h, read-out: GI
Candida albicans [16] = assay: Growth inhibition of Candida albicans ATCC 90028 at 2 ug/ml incubated for 4 hrs at 35 degC by broth microdilution method relative to control; conditions: ATCC 90028, 4 h, read-out: GI
Candida albicans [17] = assay: Growth inhibition of Candida albicans ATCC 90028 at 1 ug/ml incubated for 18 hrs at 35 degC by broth microdilution method relative to control; conditions: ATCC 90028, 18 h, read-out: GI
Candida albicans [18] = assay: Growth inhibition of Candida albicans ATCC 90028 at 1 ug/ml incubated for 4 hrs at 35 degC by broth microdilution method relative to control; conditions: ATCC 90028, 4 h, read-out: GI
Candida albicans [19] = assay: Growth inhibition of Candida albicans ATCC 90028 at 0.5 ug/ml incubated for 18 hrs at 35 degC by broth microdilution method relative to control; conditions: ATCC 90028, 18 h, read-out: GI
Candida albicans [20] = assay: Growth inhibition of Candida albicans ATCC 90028 at 0.5 ug/ml incubated for 4 hrs at 35 degC by broth microdilution method relative to control; conditions: ATCC 90028, 4 h, read-out: GI
Candida albicans [21] = assay: Growth inhibition of Candida albicans ATCC 90028 at 0.25 ug/ml incubated for 18 hrs at 35 degC by broth microdilution method relative to control; conditions: ATCC 90028, 18 h, read-out: GI
Candida albicans [22] = assay: Growth inhibition of Candida albicans ATCC 90028 at 0.25 ug/ml incubated for 4 hrs at 35 degC by broth microdilution method relative to control; conditions: ATCC 90028, 4 h, read-out: GI
Candida albicans [23] = assay: Growth inhibition of Candida albicans ATCC 90028 at 0.125 ug/ml incubated for 18 hrs at 35 degC by broth microdilution method relative to control; conditions: ATCC 90028, 18 h, read-out: GI
Candida albicans [24] = assay: Growth inhibition of Candida albicans ATCC 90028 at 0.125 ug/ml incubated for 4 hrs at 35 degC by broth microdilution method relative to control; conditions: ATCC 90028, 4 h, read-out: GI
Candida albicans [25] = assay: Growth inhibition of Candida albicans ATCC 90028 at 0.0625 ug/ml incubated for 18 hrs at 35 degC by broth microdilution method relative to control; conditions: ATCC 90028, 18 h, read-out: GI
Candida albicans [26] = assay: Growth inhibition of Candida albicans ATCC 90028 at 0.0625 ug/ml incubated for 4 hrs at 35 degC by broth microdilution method relative to control; conditions: ATCC 90028, 4 h, read-out: GI
Candida albicans [27] = assay: Growth inhibition of Candida albicans ATCC 90028 at 0.0313 ug/ml incubated for 18 hrs at 35 degC by broth microdilution method relative to control; conditions: ATCC 90028, 18 h, read-out: GI
Candida albicans [28] = assay: Growth inhibition of Candida albicans ATCC 90028 at 0.0313 ug/ml incubated for 4 hrs at 35 degC by broth microdilution method relative to control; conditions: ATCC 90028, 4 h, read-out: GI
Candida albicans [29] = assay: Fungicidal activity against Candida albicans ATCC 90028 assessed as log reduction in cell viability at 16 ug/ml after 48 hrs at 35 degC
Outline: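 MFC assay on C. albicans ATCC 90028 following M27-A3, at the molar equivalent of 16 µg/mL. CFU of treated cells were compared with CFU of the untreated inoculum. Activity is given as lg R = lg CFU/mL control − lg CFU/mL treated, and lg R ≥3 was defined as fungicidal. Values are means of two independent experiments.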

Row | Compound | viability at 25 µM (CCRF-CEM [1]) | viability at 50 µM (CCRF-CEM [2]) | viability at 100 µM (CCRF-CEM [3]) | viability at 200 µM (CCRF-CEM [4]) | viability at 25 µM (MCF7 [5]) | viability at 50 µM (MCF7 [6]) | viability at 100 µM (MCF7 [7]) | viability at 200 µM (MCF7 [8]) | inhibition of growth at 16 µg/mL (Candida albicans [9]) | inhibition of growth at 16 µg/mL (Candida albicans [10]) | inhibition of growth at 8 µg/mL (Candida albicans [11]) | inhibition of growth at 8 µg/mL (Candida albicans [12]) | inhibition of growth at 4 µg/mL (Candida albicans [13]) | inhibition of growth at 8 µg/mL (Candida albicans [14]) | inhibition of growth at 2 µg/mL (Candida albicans [15]) | inhibition of growth at 2 µg/mL (Candida albicans [16]) | inhibition of growth at 1 µg/mL (Candida albicans [17]) | inhibition of growth at 1 µg/mL (Candida albicans [18]) | inhibition of growth at 0.5 µg/mL (Candida albicans [19]) | inhibition of growth at 0.5 µg/mL (Candida albicans [20]) | other results
1 | CC(Cn1cnc2c1c(=O)n(C)c(=O)n2C)OC(=O)C1c2ccccc2-c2ccccc21 (stereo unspecified) | 41.5% | 2.8% | 0.1% | 2.3% | 101% | 85.1% | 63.5% | 28.3% | 99.8% | 99.3% | 99.8% | 99.4% | 100% | 99.4% | 100% | 99.4% | 99.8% | 99.3% | 99.8% | 99.1% | inhibition of growth at 0.25 µg/mL (Candida albicans [21]): 99.9%; inhibition of growth at 0.25 µg/mL (Candida albicans [22]): 99%; inhibition of growth at 0.125 µg/mL (Candida albicans [23]): 99.7%; inhibition of growth at 0.125 µg/mL (Candida albicans [24]): 98.9%; inhibition of growth at 0.0625 µg/mL (Candida albicans [25]): 99.7%; inhibition of growth at 0.0625 µg/mL (Candida albicans [26]): 99%; inhibition of growth at 0.0313 µg/mL (Candida albicans [27]): 99.8%; inhibition of growth at 0.0313 µg/mL (Candida albicans [28]): 99.3%; log(activity) (Candida albicans [29]): 0.8
2 | CC(Cn1cnc2c1c(=O)n(C)c(=O)n2C)OC(=O)Nc1ccccc1 (stereo unspecified) | 78.9% | 73.1% | 53.5% | 38.5% | 91.9% | 83.6% | 84.7% | 81% | 100% | 99.1% | 99.9% | 99.2% | 99.7% | 99.2% | 100% | 99.4% | 99.9% | 99.3% | 100% | 99.2% | inhibition of growth at 0.25 µg/mL (Candida albicans [21]): 100%; inhibition of growth at 0.25 µg/mL (Candida albicans [22]): 99.2%; inhibition of growth at 0.125 µg/mL (Candida albicans [23]): 100%; inhibition of growth at 0.125 µg/mL (Candida albicans [24]): 99.3%; inhibition of growth at 0.0625 µg/mL (Candida albicans [25]): 100%; inhibition of growth at 0.0625 µg/mL (Candida albicans [26]): 99.3%; inhibition of growth at 0.0313 µg/mL (Candida albicans [27]): 100%; inhibition of growth at 0.0313 µg/mL (Candida albicans [28]): 99.4%; log(activity) (Candida albicans [29]): 0.6
3 | CC(Cn1cnc2c1c(=O)n(C)c(=O)n2C)OC(=O)CC(=O)c1ccccc1 (stereo unspecified) | 85.1% | 88.1% | 65.6% | 38.5% | 91.3% | 79.8% | 79.3% | 81.8% | 99.7% | 99% | 99.8% | 99% | 99.2% | 99.1% | 99.3% | 99.1% | 99.3% | 99.1% | 99.1% | 99% | inhibition of growth at 0.25 µg/mL (Candida albicans [21]): 99.1%; inhibition of growth at 0.25 µg/mL (Candida albicans [22]): 99%; inhibition of growth at 0.125 µg/mL (Candida albicans [23]): 99.2%; inhibition of growth at 0.125 µg/mL (Candida albicans [24]): 99%; inhibition of growth at 0.0625 µg/mL (Candida albicans [25]): 99.2%; inhibition of growth at 0.0625 µg/mL (Candida albicans [26]): 99.1%; inhibition of growth at 0.0313 µg/mL (Candida albicans [27]): 99.2%; inhibition of growth at 0.0313 µg/mL (Candida albicans [28]): 99.1%; log(activity) (Candida albicans [29]): 0.7
4 | COC(C(=O)OC(C)Cn1cnc2c1c(=O)n(C)c(=O)n2C)c1ccc(C(C)(C)C)cc1 (stereo unspecified) | 75.8% | 55.3% | 28.6% | 0% | 82.2% | 79.5% | 63.5% | 35% | 99.8% | 99.2% | 100% | 99.7% | 99.9% | 99.5% | 99.9% | 99.2% | 99.8% | 99.4% | 99.7% | 98.9% | inhibition of growth at 0.25 µg/mL (Candida albicans [21]): 100%; inhibition of growth at 0.25 µg/mL (Candida albicans [22]): 99.3%; inhibition of growth at 0.125 µg/mL (Candida albicans [23]): 100%; inhibition of growth at 0.125 µg/mL (Candida albicans [24]): 99.2%; inhibition of growth at 0.0625 µg/mL (Candida albicans [25]): 99.9%; inhibition of growth at 0.0625 µg/mL (Candida albicans [26]): 99%; inhibition of growth at 0.0313 µg/mL (Candida albicans [27]): 99.8%; inhibition of growth at 0.0313 µg/mL (Candida albicans [28]): 99.4%; log(activity) (Candida albicans [29]): 0.2
